{
  "source": "ChEMBL document CHEMBL2176871",
  "about": "“Development of ligands at γ-aminobutyrric acid type A (GABAA) receptor subtype as new agents for pain relief” (Bioorg Med Chem, 2011)",
  "key": {"[1]": {"system": "Rattus norvegicus", "test": "Toxicity in Sprague-Dawley rat mononeuropathy pain model assessed as effect on contralateral paw pressure at 10 mg/kg, po after 15 mins by paw pressure test", "format": "organism-based", "design": "dose 10 mg/kg, route oral", "settings": "in vivo, 0.25 h", "how_it_was_run": "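Same sciatic-ligation rat model, 14 days after surgery. Threshold measured on the non-operated contralateral hind paw by analgesimeter at 32 g/s; first-struggle endpoint; 250 g cut-off; pretest rats outside 40–75 g rejected. Compound given po in 10 ml/kg; readings at 15, 30 and 45 min.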"}, "[2]": {"system": "Rattus norvegicus", "test": "Antinociceptive activity in Sprague-Dawley rat mononeuropathy pain model assessed as increase in injured paw pressure at 1 mg/kg, po after 45 mins by paw pressure test relative to non-treated control", "format": "functional", "how_it_was_run": "(§1)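 Chronic constriction injury: loose ligatures placed on the common sciatic nerve under chloral hydrate; contralateral sham dissection. Tested 14 days after surgery. Paw pressure applied at 32 g/s; threshold taken as the force causing the first struggle; cut-off 250 g; pretest outliers (<40 g or >75 g) excluded. Oral dosing in 10 ml/kg; read at 15, 30 and 45 min; compared with a CMC-treated group.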"}, "[3]": {"system": "Rattus norvegicus", "test": "Antinociceptive activity in Sprague-Dawley rat mononeuropathy pain model assessed as increase in injured paw pressure at 1 mg/kg, po after 15 mins by paw pressure test relative to non-treated control", "format": "functional", "how_it_was_run": "as §1"}, "[4]": {"system": "Mus musculus", "test": "Anticonvulsant activity in Swiss albino mouse […] assessed as protection against intraperitoneally administered pentylenetetrazol-induced seizures at 30 mg/kg, po after 30 mins", "format": "functional", "how_it_was_run": "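Male Swiss albino mice. Compounds given po and PTZ 90 mg/kg injected 30 min later; PTZ was dissolved in 0.9% NaCl saline. Clonic generalized convulsions were recorded over 30 min. Each value is the mean of 10 mice. The methods give the PTZ route as s.c. and the table footnote gives it as ip.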"}, "[5]": {"system": "Rattus norvegicus", "test": "Antinociceptive activity in Sprague-Dawley rat mononeuropathy pain model assessed as increase in injured paw pressure at 60 mg/kg, po after 30 mins by paw pressure test relative to non-treated control", "format": "functional", "how_it_was_run": "as §1"}, "[6]": {"system": "Mus musculus", "test": "Antihyperalgesic activity against streptozotocin-induced hyperalgesia in Swiss albino mouse […] assessed as licking latency time at 30 mg/kg, po after 30 mins by hot plate test (reference value: 9.2 +/- 0.8 secs)", "format": "functional"}, "[7]": {"system": "Rattus norvegicus", "test": "Antinociceptive activity in Sprague-Dawley rat mononeuropathy pain model assessed as increase in injured paw pressure at 30 mg/kg, po after 45 mins by paw pressure test relative to non-treated control", "format": "functional", "how_it_was_run": "as §1"}, "[8]": {"system": "Rattus norvegicus", "test": "Antinociceptive activity in Sprague-Dawley rat mononeuropathy pain model assessed as increase in injured paw pressure at 30 mg/kg, po after 30 mins by paw pressure test relative to non-treated control", "format": "functional", "how_it_was_run": "as §1"}},
  "data": [
    {"smiles": "Cc1cnn2c1n[n+]([O-])c1ccc(OCc3ccccc3)cc12", "values": [
      {"measurement": "Activity", "setting": "[1]", "value": 60.4, "unit": "g"},
      {"measurement": "Activity", "setting": "[2]", "value": 30.8, "unit": "g"},
      {"measurement": "Activity", "setting": "[3]", "value": 32.3, "unit": "g"},
      {"measurement": "Activity", "setting": "[4]", "value": 10, "unit": "%"},
      {"measurement": "Activity", "setting": "[5]", "value": 40.8, "unit": "g"},
      {"measurement": "Time", "setting": "[6]", "value": 17.6, "unit": "s"},
      {"measurement": "Activity", "setting": "[7]", "value": 35.2, "unit": "g"},
      {"measurement": "Activity", "setting": "[8]", "value": 44.2, "unit": "g"}
    ]}
  ]
}
